# Assay outcomes deposited in PubChem by Johns Hopkins Ion Channel Center.
# Most compounds without a hit are left out; they make up all but 2.3% or so of the library.
# TRPC4 act – activators of mouse TRPC4 channel; B-score at 10 µM; actives 0.49% (n = 310,000); HEK293 TRPC4beta/mu-opioid, Fluo4 calcium fluorescence; stronger effect = higher value; AID 2237;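 active means B-score above 5 SD of library B-scores, and initial fluorescence ratio not above library mean plus 5 SD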;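 further: positive B-score marks a calcium rise read as TRPC4 activation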
#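 System: HEK293 cells stably co-expressing mouse TRPC4beta and mu-opioid receptor; Schedule: Fluo4 dye loading 45 min at room temperature, 110 s recording; Detection: Fluo4 fluorescence, kinetic; Evaluation: B-scored integrated calcium fluorescence ratio; Controls: buffer (low) and maximal DAMGO (high).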
# TRPC6 act – activates the mouse TRPC6 cation channel; Q61143; HEK293-TRPC6 membrane potential dye fluorescence; stronger effect = higher value; B-score at 10 µM; actives 0.13% (n = 310,000);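 active means B-score of the integrated fluorescence ratio above library mean plus 3 SD, and starting fluorescence ratio within library mean plus 5 SD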;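 further: higher score means more depolarization so channel activation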
# TRPC4 PAM – allosteric potentiators of mouse TRPC4 channel; Q9QUQ5; HEK293 TRPC4beta/mu-opioid, DAMGO EC20, Fluo-4 Ca2+ flux; stronger effect = higher value; B-score at 10 µM; actives 0.42% (n = 310,000); AID 2227;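 active means B-score of calcium response area above 5 SD of library B-scores, with initial fluorescence ratio within 5 SD of library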;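 further: B-score of integrated fluorescence ratio over time as area under calcium response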
# TRPC6 inh – inhibitors of mouse TRPC6 channel. actives 1.1% (n = 310,000). Q61143. B-score at 10 µM. HEK293-TRPC6, membrane potential dye, ACh-evoked depolarization; stronger effect = lower value;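 active means B-score under library mean minus 3 SD, initial fluorescence not abnormally high, positive integrated signal ratio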;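 further: B-score derived from integrated fluorescence ratio over the kinetic read; more negative B-score means stronger inhibition of depolarization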
# TRPC4 block – inhibitors of mouse TRPC4 channel | Q9QUQ5 | HEK293 TRPC4beta/mu-opioid, DAMGO-evoked Fluo4 calcium flux; stronger effect = lower value | B-score at 10 µM | actives 0.39% (n = 300,000) | AID 2247;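 active means B-score over 3 SD under the library average, no early fluorescence shift, positive overall ratio signal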
#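 Material: HEK293 cells with stable TRPC4beta plus mu-opioid receptor expression / Probe or stimulus: DAMGO in two steps, submaximal then maximal / Compound: single concentration per test compound / Technique: kinetic Fluo4 fluorescence imaging of calcium influx / Read-out: per-well B score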
# * marks the source's active call; other numbers are inactive results; i = inactive; . = not tested or not shown.
SMILES,TRPC4 act,TRPC6 act,TRPC4 PAM,TRPC6 inh,TRPC4 block
Cc1ccc(NC(=O)Nc2ccc([N+](=O)[O-])cc2)nc1,i,i,i,i,i
S=C(NCCC(c1ccccc1)c1ccccc1)Nc1cccc(Cl)c1,i,i,i,i,i
CN(C)CCCSc1nc(-c2ccccc2)nc2c1CCC2,i,i,16*,i,i
C=CCOc1ccc(C2CC(C)=NN2c2ccccc2)cc1 (centres undefined),i,i,i,i,-8*
Cc1ccc(C(=O)/C=C/c2cc(Br)cc(Br)c2O)o1,i,i,i,i,i
O=C(CN1CCCCC1)Nc1ccccc1Oc1ccccc1,i,i,i,i,-5*
Clc1ccc2c(c1)CCc1cccnc1C2=C1CCNCC1,i,i,i,-5.96*,i
CC(=O)N1c2ccc(S(=O)(=O)N(C)Cc3ccco3)cc2CC1C (centres undefined),i,i,i,i,i
O=C(CSCc1ccccc1)Nc1ccc(F)c(F)c1,i,i,i,i,i
Cc1cc(C)c(S(=O)(=O)N2CCN(C)CC2)c(C)c1,i,i,21*,i,i
NC(=O)c1nsc(C(=O)N(Cc2ccccc2F)C(C(=O)NCC2CCCO2)c2ccc(F)cc2)c1N (centres undefined),i,i,i,i,-8*
N=c1c(C(=O)NCc2ccc(F)cc2)cc2c(=O)n3ccccc3nc2n1Cc1ccco1,i,i,15*,i,i
C=CCn1cn[nH]c1=S,i,i,i,i,i
CC1=C(C(=O)OC(C)C)C(c2cn(-c3ccccc3)nc2-c2cccs2)NC(=O)N1 (centres undefined),i,i,13*,i,i
Cc1cc(C)c(C(=O)c2ccc(C(=O)N(C(C)C)C(C)C)cc2)c(C)c1,i,i,10*,i,i
O=C(NCCCN1CCCC1=O)c1cc2nc(-c3ccco3)cc(C(F)(F)F)n2n1,i,i,i,i,i
CC1CCCN(CCCNC(=O)CCn2nc(-c3ccccc3)ccc2=O)C1 (centres undefined),i,i,11*,i,i
CCOc1ccc(CN(C)C(C)C(=O)NCCc2ccc(F)cc2)cc1 (centres undefined),i,i,i,i,i
Cc1cccc(CCN(C(=O)c2snc(C(N)=O)c2N)C(C(=O)NCC2CCCO2)c2ccc(F)cc2)c1 (centres undefined),i,i,i,i,-7*
Cc1cccc(OCC(=O)N2CCN(C(=O)COc3ccc(Cl)cc3)CC2)c1,i,i,i,i,i
CC1CCc2c(sc(NC(=O)CCC(=O)O)c2C(=O)NC2CC2)C1 (centres undefined),i,i,i,i,i
Cc1ncsc1CCOC(=O)C12CC3CC(CC(C3)C1)C2,i,i,i,i,-7*
COc1cccc(NCc2ccc([N+](=O)[O-])s2)c1,i,i,i,i,-6*
Cc1csc2c(N3CCN(S(=O)(=O)c4ccc(Cl)cc4)CC3)ncnc12,i,i,10*,i,i
COc1ccc(Nc2ccc3c(c2)=NC2(CCCCC2)[N+]=3[O-])cc1,i,i,i,i,i
SMILES,TRPC4 act,TRPC6 act,TRPC4 PAM,TRPC6 inh,TRPC4 block
COc1cccc(CC(=O)OC(C)C(=O)Nc2ccc(N3CCOCC3)cc2)c1 (centres undefined),i,i,i,i,i
COc1ccc(/C=N/n2nnnc2N)c(OC)c1,i,i,i,i,i
Cc1nnc(Sc2cc(NCCCO)c([N+](=O)[O-])c3nonc23)s1,i,i,i,i,-6*
CC(=O)N1CCN(c2ccccc2NC(=O)c2cccs2)CC1,i,i,i,i,-6*
CC1CCN(S(=O)(=O)N2CCN(C(=O)c3ccc4c(c3)OCO4)CC2)CC1,i,i,i,i,i
Cc1cccc(C(=O)Nc2sc(-c3ccccc3)cc2C(=O)O)c1,i,i,i,i,-6*
O=Cc1coc2ccc3ccccc3c2c1=O,i,i,i,i,i
Cc1ccc(OCC(=O)NCCCNC(=O)c2ccncc2)cc1,i,i,i,i,i
O=C(CNS(=O)(=O)c1ccc([N+](=O)[O-])cc1)N/N=C\c1ccc(O)cc1,i,i,12*,i,i
CC(NC(=O)/C=C/c1ccco1)c1nc2ccccc2n1Cc1cccc(Cl)c1 (centres undefined),i,i,i,i,i
CC1(C)CC(NCCN2CCN(C3=CC(=C(C#N)C#N)CC(C)(C)C3)CC2)=CC(=C(C#N)C#N)C1,55*,i,i,i,.
N#Cc1c2n(c(=S)n(-c3ccc(OC(F)F)cc3)c1=O)CCCCC2,i,i,13*,i,i
CC(C)c1ccc(S(=O)(=O)N2CCN(C(=O)C3CCCCC3)CC2)cc1,i,i,i,i,i
CCc1nc2cccnc2n1-c1ccc(CC(=O)O)cc1,i,i,i,i,i
CN1CCN(CC(=O)Nc2nnc(-c3cccs3)s2)CC1,i,i,i,i,i
CN(C)CCNc1oc(COc2cccc(Cl)c2)nc1C#N,i,i,i,i,i
O=S(=O)(c1ccccc1Br)N1CCN(c2ncccn2)CC1,i,i,i,i,i
CCOc1ccccc1CN1CCNC(=O)C1CC(=O)N(C)CCc1ccccn1 (centres undefined),153*,i,i,i,i
NC(=O)CN1C(=O)NC2(CCCc3sccc32)C1=O (centres undefined),i,i,i,i,i
COCCn1c(SCC(=O)NCCc2ccc(OC)c(OC)c2)nc2c([nH]c3ccccc32)c1=O,i,i,11*,i,i
Cc1noc(C)c1COC(=O)[C@@H](NC(=O)c1ccccc1Cl)C(C)C,i,i,48*,i,i
CCCc1[nH]nc2c1C(CCc1ccccc1)C(C#N)=C(N)O2 (centres undefined),i,i,13*,i,i
CN(CC(=O)Nc1c(Cl)cccc1Cl)C(=O)CC1Sc2ccccc2NC1=O (centres undefined),i,i,i,i,-6*
Cc1ccc(OCCn2c(C)nc3ccccc32)cc1,i,i,i,i,-6*
CCOC(=O)N1CCC(N2CCN(Cc3ccccc3)C(CCO)C2)CC1 (centres undefined),i,i,i,i,i
c1ccc(CCNCCCOc2cccc3ccccc23)cc1,66*,i,i,i,i
N=c1c(C(=O)NCc2ccc3c(c2)OCO3)cc2c(=O)n3ccccc3nc2n1CC1CCCO1 (centres undefined),i,i,i,i,i
COc1ccccc1N(C(=O)Cn1nnc(-c2ccc(C)o2)n1)C(C(=O)NC1CCCC1)c1ccncc1 (centres undefined),i,i,i,i,i
FC(F)(F)c1cnc2c(-c3ccccc3)n[nH]c2c1,i,i,i,i,i
